Target: T1, Signal transducer and activator of transcription 1-alpha/beta (Homo sapiens, UniProt P42224)
T1 sequence (P42224 whole entry): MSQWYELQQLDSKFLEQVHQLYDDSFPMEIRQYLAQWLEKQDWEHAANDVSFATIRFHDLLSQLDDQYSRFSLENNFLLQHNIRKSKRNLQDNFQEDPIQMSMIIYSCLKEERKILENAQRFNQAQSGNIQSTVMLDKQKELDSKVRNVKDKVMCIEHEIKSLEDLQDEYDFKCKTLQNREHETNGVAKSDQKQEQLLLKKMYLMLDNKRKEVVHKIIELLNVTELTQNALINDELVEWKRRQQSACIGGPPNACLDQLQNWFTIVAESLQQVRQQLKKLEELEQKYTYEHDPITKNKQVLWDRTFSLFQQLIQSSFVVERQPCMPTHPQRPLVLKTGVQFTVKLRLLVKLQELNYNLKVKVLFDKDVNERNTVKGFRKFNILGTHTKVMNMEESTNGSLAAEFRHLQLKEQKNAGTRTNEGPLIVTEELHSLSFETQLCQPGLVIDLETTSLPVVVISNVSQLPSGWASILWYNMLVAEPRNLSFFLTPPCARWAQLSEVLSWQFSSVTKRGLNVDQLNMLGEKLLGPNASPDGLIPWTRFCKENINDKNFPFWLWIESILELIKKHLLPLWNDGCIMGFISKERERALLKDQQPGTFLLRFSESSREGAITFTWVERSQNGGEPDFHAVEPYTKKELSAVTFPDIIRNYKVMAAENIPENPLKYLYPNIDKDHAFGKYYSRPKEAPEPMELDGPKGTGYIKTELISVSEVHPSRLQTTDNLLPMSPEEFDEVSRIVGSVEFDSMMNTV
Test: Inhibition of IFN-gamma-induced STAT1 transcriptional activity in human HepG2 cells by luciferase reporter gene assay
How it was run: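 STAT1-dependent luciferase reporter assay in HepG2 cells with IFN-γ stimulation; mean ± SD of at least three independent experiments.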

| IC50 [nM] | SMILES |
| --- | --- |
| 320 | CCCC(C)Oc1ccc(C(=O)Nc2ccc3nc(SCC(=O)N[C@@H](C)c4ccc(OC)cc4)sc3c2)c(OC)c1C (some centres not stated) |
| 350 | CCCC(C)Oc1ccc(C(=O)Nc2ccc3nc(SCC(=O)N[C@@H](C)c4ccccc4)sc3c2)c(OC)c1C (some centres not stated) |
